# Assay outcomes deposited in PubChem by Johns Hopkins Ion Channel Center.
# KCNK3 block: human KCNK3 channel inhibition, primary screen; AID 602410; B-score at 10 µM; O14649; actives 0.84% (n = 340,000); CHO-KCNK3 thallium flux, FluxOR fluorescence; stronger effect = lower value;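 active = B-score under library mean minus 4 SD, starting fluorescence ratio at most library mean plus 5 SD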;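 note: more negative B-score means stronger inhibition of thallium flux through KCNK3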
# KCNK9 inh: blocks the human KCNK9 two-pore domain potassium channel. Q9NPC2. HEK293 KCNK9, FluxOR thallium flux fluorescence; stronger effect = lower value. B-score at 10 µM. actives 1.2% (n = 310,000). AID 488922;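 active = ratio B-score over 3 SD below the library mean, with starting fluorescence within 5 SD of its mean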;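 note: negative B-score means less thallium flux so channel inhibition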
# KCNQ1 pot: potentiates or activates the human KCNQ1 potassium channel | actives 0.35% (n = 310,000) | P51787 | CHO-K1 KCNQ1, thallium flux FluxOR fluorescence; stronger effect = higher value | B-score at 10 µM;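 active = fluorescence ratio B-score, a plate-corrected score, at least three library SD, with initial intensity B-score within 5 SD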
# Target sequence (P51787 whole entry, looked up): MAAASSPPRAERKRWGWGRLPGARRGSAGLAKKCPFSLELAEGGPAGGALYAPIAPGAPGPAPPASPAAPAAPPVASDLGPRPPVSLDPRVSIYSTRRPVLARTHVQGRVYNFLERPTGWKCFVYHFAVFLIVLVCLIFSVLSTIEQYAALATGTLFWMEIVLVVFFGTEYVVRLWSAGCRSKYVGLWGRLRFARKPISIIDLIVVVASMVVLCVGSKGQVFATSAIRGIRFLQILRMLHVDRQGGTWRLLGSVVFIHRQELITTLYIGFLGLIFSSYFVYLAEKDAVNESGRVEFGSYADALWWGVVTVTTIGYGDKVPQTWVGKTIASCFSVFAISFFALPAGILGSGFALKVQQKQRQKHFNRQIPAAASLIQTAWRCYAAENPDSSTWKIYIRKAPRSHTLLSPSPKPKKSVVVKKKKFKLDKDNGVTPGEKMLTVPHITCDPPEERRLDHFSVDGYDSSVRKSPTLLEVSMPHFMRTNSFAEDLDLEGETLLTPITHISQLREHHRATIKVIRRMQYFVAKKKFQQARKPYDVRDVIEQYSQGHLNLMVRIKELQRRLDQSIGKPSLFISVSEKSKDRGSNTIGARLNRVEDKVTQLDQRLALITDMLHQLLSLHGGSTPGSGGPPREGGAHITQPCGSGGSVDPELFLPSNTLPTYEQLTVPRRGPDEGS
#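 Material: CHO-K1 cells stably expressing KCNQ1. Medium: assay buffer for compound exposure, DMSO matched across wells. Reagent: K+/Tl+ depolarizing stimulus. Compound dosing: single-concentration screen. Times: 37 °C overnight plating, 90-min dark dye load, 20-min compound pretreatment. Technique: FluxOR Tl+ flux fluorescence.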
# hERG rescue: compounds protecting human hERG from proarrhythmic drug block | activation (rescue from dofetilide block), less the hit threshold, % at 10 µM | actives 0.51% (n = 310,000) | CHO-hERG, FluxOR thallium flux, dofetilide IC70 present;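 active = activation above the mean of controls blocked by dofetilide plus 5 SD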;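 note: thallium influx through hERG after potassium depolarization seen as dye fluorescence rise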
# KCNQ1 block: human KCNQ1 channel inhibition | P51787 | CHO-K1 KCNQ1, FluxOR thallium flux fluorescence; stronger effect = higher value | B-score at 10 µM | actives 1.3% (n = 310,000) | AID 2642;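 active = compounds whose thallium flux B-score, printed positive for inhibition, exceeds three library SD while starting fluorescence stays within three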;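 note: channel opened by potassium depolarization with thallium stimulus after 20 min compound exposure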
# Kir21 block: Kir2.1 (mouse) channel inhibition. P35561. HEK293-Kir2.1, FluxOR thallium flux fluorescence; stronger effect = lower value. B-score at 10 µM. actives 0.85% (n = 310,000). AID 1672;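 active = fluorescence ratio B-score at or below minus 3 SD of library scores, with starting-brightness B-score within 2 SD, cut at about -4.2 in these data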;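 note: channel flux triggered by added potassium and thallium sulfate stimulus; B-score of peak minus minimum fluorescence over baseline after thallium stimulus; more negative B-score means stronger Kir2.1 block with less thallium influx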
# KCNK9 inh conf: confirmation of human KCNK9 potassium channel inhibitors; shares compounds with KCNK9 inh; HEK293 KCNK9 cells, FluxOR thallium flux fluorescence; inhibition, % at 10 µM; actives 43% (n = 4,900); AID 492992;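 active = thallium signal inhibited by more than 5 SD of the compound-free buffer control wells, on both duplicate plates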
# Kir21 sel: mouse Kir2.1 off-target activity of KCNK9 modulators; shares compounds with KCNK9 inh; Kir2.1 cells, FluxOR thallium flux fluorescence; inhibition, % at 10 µM; actives 4% (n = 4,900); AID 492993;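 active = thallium signal drop more than 5 SD beyond the mean of the no-compound control wells, seen in both duplicate plates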;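 note: signal is fluorescence rise after thallium addition divided by baseline fluorescence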
# KCNK9 uninduced: non-induced cell nonspecific activity of KCNK9 modulators. shares compounds with KCNK9 inh. non-induced KCNK9-HEK293, FluxOR thallium flux. inhibition, % at 10 µM. actives 40% (n = 4,900). AID 492997;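 active = thallium signal drop beyond 5 SD of the untreated control mean, on both duplicate plates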
# Hits are given with their value; - = inactive; . = no result given. This is a sample that favours compounds with a hit; in the whole collection about 3.7% have one here.
SMILES,KCNK3 block,KCNK9 inh,KCNQ1 pot,hERG rescue,KCNQ1 block,Kir21 block,KCNK9 inh conf,Kir21 sel,KCNK9 uninduced
Cc1ccc(S(=O)(=O)Oc2ccc(/C=C3\C(=N)N4N=C(S(C)(=O)=O)SC4=NC3=O)cc2)cc1,-,-,-,-,-,-,-,-,-
c1ccc(Cc2nnc(N3CCCCC3)c3ccccc23)cc1,-,-,-,-,-,-,-,-,-
CN1CCN(CC(=O)N2c3ccccc3C(C)(c3ccc(Cl)cc3)CC2(C)C)CC1 (stereo unspecified),-,-,-,-,-,-,.,.,.
COc1cc(C(C)=O)ccc1OCC(=O)Nc1ccc(C)c(S(=O)(=O)N2CCCCCC2)c1,-,.,.,.,.,.,.,.,.
CCOc1ccccc1NC(=O)CSc1nc2ccccc2nc1N1CCCC1,-,-8.6,-,-,6,-,-,-,-
CC(C)C[C@@H](CO)NC(=O)CC[C@H](NC(=O)OC(C)(C)C)C(=O)N(Cc1ccccc1)Cc1ccccc1,-,-,-,-,-,-,.,.,.
CCOC(=O)c1ccc(P(=O)(c2ccccc2)c2ccccc2)cc1,-,-,-,-,-,-,.,.,.
C=CCOc1ccccc1CN1CCC(Cc2ccccc2)CC1,-,-,-,-,-,-4.3,-,-,-
COc1ccc2nc(N)sc2c1,-,-,-,-,-,-,.,.,.
C[C@H](NC(=O)c1nc[nH]c1C(=O)N[C@@H](CCCCNC(=O)OC(C)(C)C)C(=O)OC(C)(C)C)c1ccccc1,-,-11,-,-,-,-,-,-,29%
CCOC(=O)N1CCc2c(sc3c2c(=O)n(Cc2ccccc2)c(=O)n3Cc2cccc(C)c2)C1,-,-,-,-,-,-,-,-,-
COc1cc(/C=C2\SC(=S)N(NS(=O)(=O)c3ccc(C)cc3)C2=O)cc(OC)c1OC,-,-,-,-,-,-,-,-,-
CCOC(=O)c1ccccc1NC(=S)N1CC(C)CC(C)C1 (stereo unspecified),-,-,-,-,-,-,-,-,-
CC(C)CC(NC(=O)C(NC(=O)C1CCC(=O)N1C(=O)OCc1ccccc1)C(C)C)C(=O)N1CCCC1C(N)=O (stereo unspecified),-,-,-,-,-,-,.,.,.
COc1ccc(C#Cc2ccc3c(=O)c4ccccc4n(C)c3c2)cc1,-,-,-,-,-,-,-,-,-
CC(C)c1ccc(CN2C(=O)NC3(CCCCCC3)C2=O)cc1,-,-,-,-,-,-,.,.,.
C=CCC1NS(=O)(=O)OC2CCCC12 (stereo unspecified),-,-,-,-,-,-,.,.,.
Cc1cccc(NC(=S)NC(=O)c2ccc(-c3ccccc3)cc2)n1,-,-11,-,-,-,-,-,-,-
COc1cc(C2Sc3ccccc3NC3=C2C(=O)OC3)cc(OC)c1OC (stereo unspecified),-,-,-,-,-,-,.,.,.
CCOc1ccc(OCCOCCOc2ccccc2Cl)cc1,-,-,-,-,-,-,-,-,-
Cc1cc(C)cc(-n2cccc2/C=C2/C(=N)N3C(=NC2=O)SN=C3S(C)(=O)=O)c1,-,-,-,-,10,-,-,-,-
CCS(=O)(=O)c1nc(S(=O)(=O)c2ccc(Cl)cc2)c(NCCCN2CCOCC2)s1,-,-,-,-,-,-,.,.,.
CCN(CCCn1c(SCC#N)nc2ccccc2c1=O)c1ccccc1,-9.26,-11,-,-,-,-,44.0%,-,28.0%
COC(=O)c1ccc(OCC2c3cc(OC)c(OC)cc3CCN2C(=O)c2ccco2)cc1 (stereo unspecified),-,-,-,-,-,-,.,.,.
COc1ccc(CCNC(=O)c2c(O)c3ccccc3n(C)c2=O)cc1,-,-,-,-,-,-,-,-,-
SMILES,KCNK3 block,KCNK9 inh,KCNQ1 pot,hERG rescue,KCNQ1 block,Kir21 block,KCNK9 inh conf,Kir21 sel,KCNK9 uninduced
CCOC(=O)C1=C(C)N=C2SCCC(=O)N2C1c1ccc(C(=O)OC)cc1 (stereo unspecified),-,-,-,-,-,-,.,.,.
COc1ccc(C(=O)/C=C/c2ccc(OC)c(COc3ccccc3F)c2)cc1,-,-16,-,-,-,-,70.0%,-,31.0%
COc1cccc(-c2nn(C)c3sc(C(=O)NCc4ccc(C)o4)cc23)c1,-,-14,-,-,-,-,48%,-,30%
CCC(=O)/C=C1/Sc2ccccc2N1CC,-,-,-,-,-,-,.,.,.
COc1ccccc1CN(Cc1cc2cc(C)ccc2[nH]c1=O)Cc1nnnn1Cc1ccco1,-,-8.7,-,-,-,-,-,-,36.0%
C=CCNC(=S)Nc1ccc(Cl)cc1,-,-,-,-,-,-,.,.,.
COc1ccc(C(=O)C2CCCN(C(=O)C3=CCCC3)C2)c(C)c1 (stereo unspecified),-,-,-,-,-,-,-,-,-
CCN(C(=O)COC(=O)c1ccc(Cl)cc1N)C1CCCCC1,-,-,-,-,-,-,-,-,-
CCOc1c2ccc(C(=O)NCc3ccc(OC)cc3)cc2nn1CCOC,-,-,-,-,-,-,.,.,.
c1ccc(CN2C3=NCCN3c3ccccc32)cc1,-,-,-,-,-,-,.,.,.
COc1ccccc1C#Cc1ccc2c(=O)c3ccccc3n(C)c2c1,-,-9.7,-,-,-,-,44%,-,-
O=C(COC(=O)/C=C/c1ccco1)NCCN1C(=O)CSC1=O,-,.,.,.,.,.,.,.,.
CC(=O)N1CCOc2ccc(S(=O)(=O)NCc3ccccc3Cl)cc21,-,-,-,-,-,-,.,.,.
CCCN(CCC)S(=O)(=O)c1ccc2c(c1)CCCN2C(C)=O,-,-,-,-,-,-,.,.,.
COc1ccc(NC(=O)C(CCS(C)(=O)=O)NC(C)=O)cc1 (stereo unspecified),-,-,-,-,-,-,.,.,.
Cc1ccc(NC2CCCN(C(=O)c3cc(C(C)C)[nH]n3)C2)cc1C (stereo unspecified),-,-,-,-,-,-,.,.,.
NC(=O)c1sc(-c2ccsc2)cc1NS(=O)(=O)c1ccc(C(F)(F)F)cc1,-,-,-,-,-,-,-,-,-
O=C(Nc1ccccc1N1CCCC1)c1cc(=O)[nH]c2ccccc12,-,.,.,.,.,.,.,.,.
